How the values were obtained:
Assay type in all cases: functional
[1] = Growth inhibition of human Hs 578T cells by sulforhodamine B assay
Outline: (§1)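 Five-dose response testing across a 57-line human tumour panel (leukemia, non-small cell lung, colon, CNS, melanoma, ovarian, renal, prostate, breast), done after a single-dose primary screen run per the NCI method. Effect plotted against log10 molar drug concentration for each cell line. GI50 is the concentration giving a 50% reduction in net protein increase versus control cells.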

M14 = experiment: Growth inhibition of human M14 cells by sulforhodamine B assay; outline: as §1
IGROV-1 = experiment: Growth inhibition of human IGROV1 cells by sulforhodamine B assay; outline: as §1
OVCAR-5 = experiment: Growth inhibition of human OVCAR5 cells by sulforhodamine B assay; outline: as §1
HT-29 = experiment: Growth inhibition of human HT-29 cells by sulforhodamine B assay; outline: as §1
NCI-H23 = experiment: Growth inhibition of human NCI-H23 cells by sulforhodamine B assay; outline: as §1
NCI-H460 = experiment: Growth inhibition of human NCI-H460 cells by sulforhodamine B assay; outline: as §1
HCT-116 = experiment: Growth inhibition of human HCT116 cells by sulforhodamine B assay; outline: as §1
ACHN = experiment: Growth inhibition of human ACHN cells by sulforhodamine B assay; outline: as §1
MDA-MB-468 = experiment: Growth inhibition of human MDA-MB-468 cells by sulforhodamine B assay; outline: as §1
A549 = experiment: Growth inhibition of human A549 cells by sulforhodamine B assay
Outline: (§2)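 Five-dose response testing across the 57-line human tumour panel. Growth effect was plotted against log10 drug concentration for each cell line. GI50 is the molar concentration giving a 50% reduction in net protein increase relative to untreated control cells. TGI (total growth inhibition) and LC50 (concentration lethal to 50% of cells) were read from the same curves.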

HL-60(TB) = experiment: Growth inhibition of human HL-60(TB) cells by sulforhodamine B assay; outline: as §1
TK-10 = experiment: Growth inhibition of human TK10 cells by sulforhodamine B assay
Outline: (§3)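 Part of a 57-line human tumour cell panel run at five doses. Growth effect was plotted against log10 molar drug concentration for each cell line. GI50 is the concentration giving a 50% reduction in net protein increase relative to untreated control cells, read from the dose-response curve.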

SNB-19 = experiment: Growth inhibition of human SNB19 cells by sulforhodamine B assay; outline: as §1
Malme-3M = experiment: Growth inhibition of human MALME-3M cells by sulforhodamine B assay; outline: as §1
EKVX = experiment: Growth inhibition of human EKVX cells by sulforhodamine B assay; outline: as §1
CCRF-CEM = experiment: Growth inhibition of human CCRF-CEM cells by sulforhodamine B assay; outline: as §1
UO-31 = experiment: Growth inhibition of human UO31 cells by sulforhodamine B assay; outline: as §3
SW-620 = experiment: Growth inhibition of human SW620 cells by sulforhodamine B assay; outline: as §1
UACC-257 = experiment: Growth inhibition of human UACC257 cells by sulforhodamine B assay; outline: as §3
SK-MEL-5 = experiment: Growth inhibition of human SK-MEL-5 cells by sulforhodamine B assay; outline: as §1
HOP-62 = experiment: Growth inhibition of human HOP62 cells by sulforhodamine B assay; outline: as §1
KM12 = experiment: Growth inhibition of human KM12 cells by sulforhodamine B assay; outline: as §1
786-0 = experiment: Growth inhibition of human 786-0 cells by sulforhodamine B assay; outline: as §1
MDA-MB-231 = experiment: Growth inhibition of human MDA-MB-231 cells by sulforhodamine B assay; outline: as §1
LOX IMVI = experiment: Growth inhibition of human LOXIMVI cells by sulforhodamine B assay; outline: as §2
NCI/ADR-RES = experiment: Growth inhibition of human NCI/ADR-RES cells by sulforhodamine B assay; outline: as §1
NCI-H322M = experiment: Growth inhibition of human NCI-H322M cells by sulforhodamine B assay; outline: as §1
OVCAR-3 = experiment: Growth inhibition of human OVCAR-3 cells by sulforhodamine B assay; outline: as §1
[2] = read-out: LC50 (the source's name)

Structure (SMILES): COc1ccc(CN2C(=O)C(O)(C3C(=O)NC(=N)N3C)c3ccccc32)cc1 (configuration not stated)
- GI50 [1]: 60.3 µM
- CC50 [1, 2]: > 100 µM
- GI50 (M14): 4.93 µM
- LC50 (M14): > 100 µM
- GI50 (IGROV-1): 3.26 µM
- CC50 (IGROV-1; [2]): > 100 µM
- GI50 (OVCAR-5): 42.1 µM
- CC50 (OVCAR-5; [2]): > 100 µM
- GI50 (HT-29): 4.06 µM
- LC50 (HT-29): > 100 µM
- GI50 (NCI-H23): 13.9 µM
- LC50 (NCI-H23): > 100 µM
- GI50 (NCI-H460): 29 µM
- LC50 (NCI-H460): > 100 µM
- GI50 (HCT-116): 2.4 µM
- LC50 (HCT-116): > 100 µM
- GI50 (ACHN): > 100 µM
- CC50 (ACHN; [2]): > 100 µM
- GI50 (MDA-MB-468): 11.6 µM
- LC50 (concentration causing 50% net cell kill) (MDA-MB-468): > 100 µM
- GI50 (A549): 43.6 µM
- LC50 (A549): > 100 µM
- GI50 (HL-60(TB)): 4.91 µM
- LC50 (HL-60(TB)): > 100 µM
- GI50 (TK-10): > 100 µM
- CC50 (TK-10; [2]): > 100 µM
- GI50 (SNB-19): 30.6 µM
- CC50 (SNB-19; [2]): > 100 µM
- GI50 (Malme-3M): 27.4 µM
- CC50 (Malme-3M; [2]): > 100 µM
- GI50 (EKVX): 71.7 µM
- LC50 (EKVX): > 100 µM
- GI50 (CCRF-CEM): 2.18 µM
- CC50 (CCRF-CEM; [2]): > 100 µM
- GI50 (UO-31): 83.2 µM
- CC50 (UO-31; [2]): > 100 µM
- GI50 (SW-620): 4.12 µM
- CC50 (SW-620; [2]): > 100 µM
- GI50 (UACC-257): 6.28 µM
- LC50 (UACC-257): > 100 µM
- GI50 (SK-MEL-5): 37.3 µM
- CC50 (SK-MEL-5; [2]): > 100 µM
- GI50 (HOP-62): 4.31 µM
- CC50 (HOP-62; [2]): > 100 µM
- GI50 (KM12): 2.87 µM
- CC50 (KM12; [2]): 80.4 µM
- GI50 (786-0): 23 µM
- CC50 (786-0; [2]): > 100 µM
- GI50 (MDA-MB-231): 19.4 µM
- CC50 (MDA-MB-231; [2]): > 100 µM
- GI50 (LOX IMVI): 8.09 µM
- CC50 (LOX IMVI; [2]): > 100 µM
- GI50 (NCI/ADR-RES): 1.99 µM
- CC50 (NCI/ADR-RES; [2]): > 100 µM
- GI50 (NCI-H322M): 41.1 µM
- CC50 (NCI-H322M; [2]): > 100 µM
- GI50 (OVCAR-3): 2.29 µM
